The record followed here is the M2OR odorant receptor database.

The structures appear in SMILES notation.

Conditions in all cases: stereoisomer not certain
One assay addresses T1, UniProt Q8VFP5.
T1 sequence (whole entry): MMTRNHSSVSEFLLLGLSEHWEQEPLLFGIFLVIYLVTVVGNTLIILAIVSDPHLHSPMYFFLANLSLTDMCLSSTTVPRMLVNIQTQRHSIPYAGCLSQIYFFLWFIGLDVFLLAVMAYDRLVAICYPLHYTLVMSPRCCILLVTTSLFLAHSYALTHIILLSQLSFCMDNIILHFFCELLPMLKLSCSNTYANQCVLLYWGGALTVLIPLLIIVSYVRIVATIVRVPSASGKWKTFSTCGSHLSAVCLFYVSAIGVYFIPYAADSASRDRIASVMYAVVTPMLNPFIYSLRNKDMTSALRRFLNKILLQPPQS
An outline of the steps:
(§1)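 Assay methods differ from source to source, frequently being transient luciferase assays in mammalian cell lines. For each receptor–molecule pair, the label responsive (active) applies when the original authors judged the measured signal statistically different from baseline, and non-responsive (inactive) applies otherwise.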

A further assay addresses T2, UniProt Q8VFZ6.
T2 sequence (whole entry): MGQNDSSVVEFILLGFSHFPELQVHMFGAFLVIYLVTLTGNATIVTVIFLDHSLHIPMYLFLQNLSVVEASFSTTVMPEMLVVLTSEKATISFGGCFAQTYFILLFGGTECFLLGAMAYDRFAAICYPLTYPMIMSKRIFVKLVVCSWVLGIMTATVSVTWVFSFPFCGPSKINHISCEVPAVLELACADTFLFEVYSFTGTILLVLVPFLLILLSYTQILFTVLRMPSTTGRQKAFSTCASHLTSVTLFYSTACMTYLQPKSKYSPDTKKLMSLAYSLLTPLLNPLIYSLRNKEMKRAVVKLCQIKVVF
An outline of the steps: as §1

Another assay deals with T3, UniProt Q8VG01.
T3 sequence (whole entry): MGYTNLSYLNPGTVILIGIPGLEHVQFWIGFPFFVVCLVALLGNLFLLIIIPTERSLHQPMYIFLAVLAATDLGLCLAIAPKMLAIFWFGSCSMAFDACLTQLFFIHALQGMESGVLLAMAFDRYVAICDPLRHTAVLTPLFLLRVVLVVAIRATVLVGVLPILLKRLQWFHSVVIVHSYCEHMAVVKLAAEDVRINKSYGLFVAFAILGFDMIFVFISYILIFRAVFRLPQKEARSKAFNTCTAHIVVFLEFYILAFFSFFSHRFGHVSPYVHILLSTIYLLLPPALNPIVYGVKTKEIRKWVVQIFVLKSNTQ
An outline of the steps:
as §1

For the next assay, the target named is T4, UniProt Q8VG22.
T4 sequence (whole entry): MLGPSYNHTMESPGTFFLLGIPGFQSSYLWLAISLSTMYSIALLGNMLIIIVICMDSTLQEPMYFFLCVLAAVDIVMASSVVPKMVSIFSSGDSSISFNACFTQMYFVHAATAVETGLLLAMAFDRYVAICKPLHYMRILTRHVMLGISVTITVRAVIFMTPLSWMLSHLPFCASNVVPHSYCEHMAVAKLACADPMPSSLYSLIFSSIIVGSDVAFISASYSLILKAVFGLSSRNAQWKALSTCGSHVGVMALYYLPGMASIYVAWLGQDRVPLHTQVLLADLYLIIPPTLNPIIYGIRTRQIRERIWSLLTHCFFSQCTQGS
An outline of the steps: as §1

In a further assay the target is T5, UniProt Q8VG27.
T5 sequence (whole entry): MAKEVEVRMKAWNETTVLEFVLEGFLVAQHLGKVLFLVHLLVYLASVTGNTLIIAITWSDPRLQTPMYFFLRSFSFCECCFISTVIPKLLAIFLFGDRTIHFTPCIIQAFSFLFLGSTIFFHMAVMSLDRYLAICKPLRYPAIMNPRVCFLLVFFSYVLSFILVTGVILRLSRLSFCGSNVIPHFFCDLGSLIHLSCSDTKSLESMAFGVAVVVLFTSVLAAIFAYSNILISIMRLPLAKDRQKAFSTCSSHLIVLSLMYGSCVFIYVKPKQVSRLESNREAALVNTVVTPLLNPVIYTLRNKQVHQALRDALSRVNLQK
The gist of the method:
as §1

The next assay addresses T6, UniProt Q8VG49.
T6 sequence (whole entry): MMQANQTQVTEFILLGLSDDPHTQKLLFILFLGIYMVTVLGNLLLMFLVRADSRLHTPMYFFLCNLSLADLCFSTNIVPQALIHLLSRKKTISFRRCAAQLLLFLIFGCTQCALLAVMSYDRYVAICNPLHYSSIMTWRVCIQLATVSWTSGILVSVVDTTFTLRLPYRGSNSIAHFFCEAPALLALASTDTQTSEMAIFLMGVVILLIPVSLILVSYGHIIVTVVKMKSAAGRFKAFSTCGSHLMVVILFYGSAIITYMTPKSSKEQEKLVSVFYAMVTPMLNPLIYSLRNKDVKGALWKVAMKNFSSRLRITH
An outline of the steps:
as §1

For another assay, the target named is T7, UniProt Q8VG53.
T7 sequence (whole entry): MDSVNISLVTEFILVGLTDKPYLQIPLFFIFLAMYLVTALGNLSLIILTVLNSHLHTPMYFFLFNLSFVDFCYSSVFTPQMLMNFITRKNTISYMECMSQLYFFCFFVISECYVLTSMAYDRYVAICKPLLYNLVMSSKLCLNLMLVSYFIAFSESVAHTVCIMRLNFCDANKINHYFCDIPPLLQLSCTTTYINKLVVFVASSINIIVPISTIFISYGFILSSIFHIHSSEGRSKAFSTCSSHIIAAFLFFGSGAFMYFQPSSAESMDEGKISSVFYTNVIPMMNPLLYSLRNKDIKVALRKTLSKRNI
The gist of the method:
as §1

Another assay deals with T8, UniProt Q8VG64.
T8 sequence (whole entry): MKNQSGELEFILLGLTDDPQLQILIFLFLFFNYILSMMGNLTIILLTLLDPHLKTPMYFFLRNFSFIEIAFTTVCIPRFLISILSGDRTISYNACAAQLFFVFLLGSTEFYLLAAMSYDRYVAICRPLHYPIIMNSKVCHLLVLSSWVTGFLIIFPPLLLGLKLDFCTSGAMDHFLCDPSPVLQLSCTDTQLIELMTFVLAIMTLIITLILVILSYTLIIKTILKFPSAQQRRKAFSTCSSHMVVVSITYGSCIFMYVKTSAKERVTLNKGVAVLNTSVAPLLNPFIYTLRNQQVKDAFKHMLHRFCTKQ
An outline of the steps:
as §1

Another assay has as its target T9, UniProt Q8VG77.
T9 sequence (whole entry): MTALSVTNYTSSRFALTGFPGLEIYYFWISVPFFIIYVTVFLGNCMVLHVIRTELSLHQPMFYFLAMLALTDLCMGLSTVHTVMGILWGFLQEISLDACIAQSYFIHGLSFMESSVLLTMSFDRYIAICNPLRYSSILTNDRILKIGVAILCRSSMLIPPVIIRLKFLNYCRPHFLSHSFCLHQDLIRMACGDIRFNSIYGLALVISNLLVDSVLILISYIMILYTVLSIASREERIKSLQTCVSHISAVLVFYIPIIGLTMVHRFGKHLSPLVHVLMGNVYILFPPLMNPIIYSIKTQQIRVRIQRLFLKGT
An outline of the steps:
as §1

The next assay deals with T10, UniProt Q8VG96.
T10 sequence (whole entry): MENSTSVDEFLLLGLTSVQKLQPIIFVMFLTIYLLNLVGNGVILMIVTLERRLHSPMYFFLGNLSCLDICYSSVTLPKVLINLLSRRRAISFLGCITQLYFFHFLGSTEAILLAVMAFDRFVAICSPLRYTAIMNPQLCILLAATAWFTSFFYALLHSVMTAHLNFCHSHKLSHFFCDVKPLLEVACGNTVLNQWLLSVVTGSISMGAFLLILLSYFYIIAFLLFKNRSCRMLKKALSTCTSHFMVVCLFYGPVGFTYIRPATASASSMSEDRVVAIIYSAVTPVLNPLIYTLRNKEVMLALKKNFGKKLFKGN
An outline of the steps:
as §1

A further assay has as its target T11, UniProt Q8VGB9.
T11 sequence (whole entry): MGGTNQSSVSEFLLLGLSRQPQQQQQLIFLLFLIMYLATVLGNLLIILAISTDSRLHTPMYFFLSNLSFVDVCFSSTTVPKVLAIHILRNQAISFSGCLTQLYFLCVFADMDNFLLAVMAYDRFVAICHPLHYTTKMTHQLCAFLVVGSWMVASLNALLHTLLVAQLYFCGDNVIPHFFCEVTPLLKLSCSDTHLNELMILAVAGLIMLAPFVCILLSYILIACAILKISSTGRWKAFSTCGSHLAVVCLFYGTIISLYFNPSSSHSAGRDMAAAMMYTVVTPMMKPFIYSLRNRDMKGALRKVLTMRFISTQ
The gist of the method: as §1

A further assay addresses UniProt Q8VG28. The gist of the method:
as §1

UniProt Q8VG28, sequence (Q8VG28 as listed by the source): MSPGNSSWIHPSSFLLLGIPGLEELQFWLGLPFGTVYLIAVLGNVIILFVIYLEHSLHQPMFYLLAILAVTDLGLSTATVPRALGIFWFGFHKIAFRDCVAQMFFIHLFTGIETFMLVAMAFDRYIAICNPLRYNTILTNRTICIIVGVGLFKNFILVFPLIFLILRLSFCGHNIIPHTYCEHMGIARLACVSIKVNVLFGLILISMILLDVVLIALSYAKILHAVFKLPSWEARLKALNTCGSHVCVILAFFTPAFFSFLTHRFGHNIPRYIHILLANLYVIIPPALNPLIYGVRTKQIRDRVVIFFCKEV

For the compound `c1ccccc1`, the “odorant receptor agonist call” value with UniProt Q8VFP5, in the assay with UniProt Q8VFZ6, in the assay with UniProt Q8VG01, with UniProt Q8VG22, with UniProt Q8VG27 and with UniProt Q8VG49 was “inactive” throughout. For the same compound, the “odorant receptor agonist call” value with UniProt Q8VG53, in the assay with UniProt Q8VG64, with UniProt Q8VG77, with UniProt Q8VG96 and with UniProt Q8VGB9 was “inactive” in each case.

Take `CCC(=O)O`: the “odorant receptor agonist call” value with UniProt Q8VFP5, with UniProt Q8VFZ6, with UniProt Q8VG01, with UniProt Q8VG22, with UniProt Q8VG27 and with UniProt Q8VG49 was “inactive” throughout. Further, the “odorant receptor agonist call” value in the assay with UniProt Q8VG53, with UniProt Q8VG64, in the assay with UniProt Q8VG77, with UniProt Q8VG96 and with UniProt Q8VGB9 was “inactive” each time.

Consider `CC(C)=CCCC(C)CCO` (stereo not given), for which the “odorant receptor agonist call” value with UniProt Q8VFP5, with UniProt Q8VFZ6, with UniProt Q8VG01, in the assay with UniProt Q8VG22, with UniProt Q8VG27 and with UniProt Q8VG49 was “inactive” in each case. Further, the “odorant receptor agonist call” value with UniProt Q8VG53, with UniProt Q8VG64, in the assay with UniProt Q8VG77, with UniProt Q8VG96 and with UniProt Q8VGB9 was “inactive” each time.

`CCCCC(=O)CC`: the “odorant receptor agonist call” value in the assay with UniProt Q8VFP5, with UniProt Q8VFZ6, with UniProt Q8VG01, with UniProt Q8VG22, with UniProt Q8VG27 and with UniProt Q8VG49 was “inactive” each time. The “odorant receptor agonist call” value with UniProt Q8VG53, with UniProt Q8VG64, with UniProt Q8VG77, in the assay with UniProt Q8VG96 and with UniProt Q8VGB9 was “inactive” each time.

For `COc1cc(C(=O)O)ccc1O`, the “odorant receptor agonist call” value with UniProt Q8VFP5, with UniProt Q8VFZ6, in the assay with UniProt Q8VG01, with UniProt Q8VG22, in the assay with UniProt Q8VG49 and in the assay with UniProt Q8VG53 was “inactive” throughout. The “odorant receptor agonist call” value in the assay with UniProt Q8VG64, with UniProt Q8VG77, with UniProt Q8VG96 and with UniProt Q8VGB9 was “inactive” each time. Further, the “odorant receptor agonist call” value with UniProt Q8VG27 is “active”.

Take `CCCCCCCCCCO`: the “odorant receptor agonist call” value in the assay with UniProt Q8VFP5, with UniProt Q8VFZ6, in the assay with UniProt Q8VG01, with UniProt Q8VG22, in the assay with UniProt Q8VG27 and with UniProt Q8VG49 was “inactive” throughout. In addition, the “odorant receptor agonist call” value with UniProt Q8VG53, with UniProt Q8VG64, in the assay with UniProt Q8VG77, in the assay with UniProt Q8VG96 and with UniProt Q8VGB9 was “inactive” throughout.

With `CCCCCCCCCC(=O)[O-].[H+]`, the “odorant receptor agonist call” value in the assay with UniProt Q8VFP5, with UniProt Q8VFZ6, with UniProt Q8VG01, with UniProt Q8VG22, with UniProt Q8VG53 and with UniProt Q8VG64 was “inactive” each time. The “odorant receptor agonist call” value in the assay with UniProt Q8VG77, with UniProt Q8VG96 and with UniProt Q8VGB9 was “inactive” throughout. Moreover, the “odorant receptor agonist call” value with UniProt Q8VG27, in the assay with UniProt Q8VG28 and in the assay with UniProt Q8VG49 was “active” throughout.

On to `CCCCCOC(=O)CCCCC`, for which the “odorant receptor agonist call” value with UniProt Q8VFP5, with UniProt Q8VFZ6, in the assay with UniProt Q8VG01, with UniProt Q8VG22, with UniProt Q8VG27 and with UniProt Q8VG49 was “inactive” each time. Moreover, the “odorant receptor agonist call” value in the assay with UniProt Q8VG53, with UniProt Q8VG64, in the assay with UniProt Q8VG77, with UniProt Q8VG96 and with UniProt Q8VGB9 was “inactive” throughout.

In the case of `CCCCCCC(C)=O`, the “odorant receptor agonist call” value with UniProt Q8VFP5, with UniProt Q8VFZ6, with UniProt Q8VG01, in the assay with UniProt Q8VG22, in the assay with UniProt Q8VG27 and with UniProt Q8VG49 was “inactive” each time. Moreover, the “odorant receptor agonist call” value with UniProt Q8VG53, with UniProt Q8VG64, with UniProt Q8VG77, in the assay with UniProt Q8VG96 and with UniProt Q8VGB9 was “inactive” in each case.
